# Most compounds without a hit are left out; they make up all but 1.9% or so of the library.
# Runt-CBFb FRET: inhibitors of human RUNX1 Runt domain binding to CBFb. Cerulean-Runt/Venus-CBFb FRET ratio 530/480, 1 h. AID 1496. actives 0.46% (n = 220,000). Q01196+Q13951. inhibition, % at 20 µM;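 active means inhibition over about 50% at 20 µM in the single-dose screen, limit read from the data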;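 further: 0% = DMSO wells and 100% = excess unlabeled CBFb competitor control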
#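 Assay system: Cerulean-Runt domain fusion protein, energy donor; Signal: fluorescence energy transfer, 422 nm excitation, 530/480 nm emission; Timing: 1 h compound exposure, room temperature; Control set: unlabeled CBFb; Medium: Tris buffer pH 7.5 with salts and BSA; Compound: single test concentration of 20 µM, 1% DMSO final; Probe or stimulus: Venus-CBFb 100 nM.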
# Runt-SMMHC FRET: blocks binding of human RUNX1 Runt domain to CBFb-SMMHC | inhibition, % at 20 µM | Cerulean-Runt/Venus-CBFb-SMMHC FRET ratio 530/480, 1 h | actives 0.74% (n = 220,000) | AID 1434;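 active means mean inhibition across duplicate retests at 20 µM reaching about 50%, limit read from the data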;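 further: 0% = DMSO wells and 100% = wells with excess untagged CBFb-SMMHC; inhibitors lower the FRET ratio by blocking Runt binding to CBFb-SMMHC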
# Hck-Nef inh: inhibitors of human Hck kinase activated by Nef; P08631; Recombinant Hck-YEEI plus Nef, Z-Lyte FRET kinase assay; inhibition, % at 20 µM; actives 0.68% (n = 220,000); AID 463187;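 active means Hck-Nef kinase inhibition above about 50%, limit read from the data; inactive means inhibition below that limit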;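 further: 0% = DMSO with Hck plus Nef and 100% = Hck alone without Nef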
# Target sequence (P08631 whole entry, looked up): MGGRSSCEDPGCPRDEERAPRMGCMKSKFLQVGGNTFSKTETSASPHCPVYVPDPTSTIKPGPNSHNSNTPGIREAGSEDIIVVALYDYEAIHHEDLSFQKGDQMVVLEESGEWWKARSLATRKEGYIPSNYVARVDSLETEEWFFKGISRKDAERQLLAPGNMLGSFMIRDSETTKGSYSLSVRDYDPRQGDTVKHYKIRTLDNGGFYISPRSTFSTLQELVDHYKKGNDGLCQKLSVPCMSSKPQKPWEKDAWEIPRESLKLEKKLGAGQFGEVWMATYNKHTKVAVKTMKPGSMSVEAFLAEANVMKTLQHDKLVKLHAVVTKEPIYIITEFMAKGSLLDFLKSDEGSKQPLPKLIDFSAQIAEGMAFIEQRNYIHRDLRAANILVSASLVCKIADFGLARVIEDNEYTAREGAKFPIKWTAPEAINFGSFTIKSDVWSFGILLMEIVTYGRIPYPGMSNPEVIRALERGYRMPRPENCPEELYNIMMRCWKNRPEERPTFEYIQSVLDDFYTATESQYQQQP
# Tb hexokinase: T. brucei hexokinase 1 inhibition; inhibition, % at 10 µM; actives 0.11% (n = 220,000); AID 1430; recombinant TbHK1, G6PDH-coupled NADH A340;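 active means inhibition of 50% or more in the single-dose primary screen; inactive means inhibition below 50%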
# RanGTP-Imp inh: disruptors of Ran-importin-beta complex formation – biochemical, FRET, CFP-Ran, YFP-importin-beta, homogeneous, primary screen; cell-free CFP-Ran/YFP-importin-beta FRET ratio; inhibition, % (concentration not given with the values); actives 1.1% (n = 300,000);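 active means more than half of the replicate wells show a fall in the fluorescence ratio signal beyond about 16%, limit read from the data, passing the limit was not always enough; inconclusive means exactly half of the replicate wells pass the set limit; inactive means fewer than half of replicates pass the limit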;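 further: 0% = DMSO wells and 100% = Ran loaded with GDP instead of GTP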
# G6PDH ctr: inhibits Leuconostoc G6PDH, counter-screen for TbHK1 inhibitors. shares compounds with Tb hexokinase. purified G6PDH, NADH absorbance, 1 h. inhibition, % at 10 µM. actives 7% (n = 210);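 active means at least 50% inhibition in the glucose-6-phosphate dehydrogenase coupled counterscreen; inconclusive means no clear call, values can overlap the other calls; inactive means inhibition below 50%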
# TbHK1 confirm: T. brucei hexokinase 1 inhibition, rescreen; shares compounds with Tb hexokinase; recombinant TbHK1, G6PDH-coupled NADH A340 absorbance; inhibition, % at 10 µM; actives 10% (n = 210); AID 2560;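 active means inhibition of at least 50% in both of the two screening runs; inconclusive means at least 50% in one run, below 50% in the other; inactive means inhibition below 50% in both runs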;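 further: 0% and 100% set by the maximum and minimum signal control wells on each plate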
# * hit, by the source's call; ? = inconclusive; / = not tested or not shown.
SMILES,Runt-CBFb FRET,Runt-SMMHC FRET,Hck-Nef inh,Tb hexokinase,RanGTP-Imp inh,G6PDH ctr,TbHK1 confirm
Nc1nc2nc(-c3ccc(Cl)cc3)cc(C(F)(F)F)n2n1,24,76*,-2,-4,?,/,/
S=C(Nc1cccc(Cl)c1)N(CCCN1CCCC1)Cc1cccn1Cc1ccc(Cl)cc1,0,-1,10,51*,5,41,13
NC(=S)c1cc2ccc(O)cc2oc1=O,9,82*,19,85*,147*,109*,80*
CCC(=O)N1CCc2cc(S(=O)(=O)CCC(=O)NCCC3=CCCCC3)ccc21,-2,1,11,68*,3,-10,3
Cc1ccccc1C(=O)/C(C#N)=N/Nc1c(C)n(C)n(-c2ccccc2)c1=O,10,12,2,53*,5,-81,-62
OC(COCc1ccccc1)CN1CCCC1 (centres undefined),-1,1,4,60*,-2,-4,-7
Cc1ccc(N=Nc2ccc(O)c3ncccc23)cc1,-6,-10,1,81*,-2,-20,0
CCn1c(/C=C/c2ccccc2)nc2ccccc21,-4,1,1,-50,4,/,/
COC(=O)Cc1cc(=O)n2c(nc3ccccc32)[nH]1,/,/,/,/,0,/,/
COc1ccc(C(=O)CC(=O)C(=O)Nc2ccc(C)c(Cl)c2)cc1,/,/,/,/,3,/,/
Cc1cccc(C(=O)NC(=S)NCc2ccccc2)c1,/,/,/,/,-11,/,/
COc1cc(OC)cc(C(=O)NC2CCN(CC(=O)Nc3cccc4ccccc34)CC2)c1,-4,12,10,53*,1,-39,-8
CCC(CO)NCc1ccc(OCC(O)c2ccccc2)c(OC)c1 (centres undefined),/,/,/,/,-4,/,/
N#Cc1c(NC(=S)NC(=O)c2ccccc2)sc2c1CCCC2,49,12,8,-1,5,/,/
O=C(COC(=O)CCCN1C(=O)c2cccc3cccc(c23)C1=O)Nc1cccc(Br)c1,1,3,-1,1,5,/,/
O=C(O)C1CC=CCC1C(=O)N1CCN(c2nc(-c3ccccc3)c3ccccc3n2)CC1 (centres undefined),10,30,6,-10,12,/,/
Cc1cc(C)n2nc(C(=O)OCC(=O)N3CC(C)CC(C)C3)nc2n1 (centres undefined),/,/,/,/,2,/,/
CCCCn1c(NC(=O)c2ccccc2)c(C#N)c2nc3ccccc3nc21,6,26,21,-20,/,/,/
O=C(O)COc1ccccc1C(Nc1ccccn1)c1cc(Cl)c2cccnc2c1O (centres undefined),-9,-9,-3,76*,0,-42,28
c1ccc(-c2cnc(-c3ccccc3)nc2)cc1,-2,2,-10,59*,-1,-32,-23
COc1cccc(C(=S)N2CCOCC2)c1OS(=O)(=O)c1ccc(Cl)cc1,/,/,/,/,3,/,/
O=C(CN1CCN(Cc2ccccc2)CC1)N1CCCc2c1c(=O)oc1ccc(O)cc21,-4,0,3,54*,5,8,-26
N=c1c(S(=O)(=O)c2ccc(Br)cc2)cc2c(=O)n3ccccc3nc2n1Cc1ccco1,/,/,/,/,4,/,/
c1ccc(-c2cn3nc(-c4ccccc4)cnc3n2)cc1,0,0,3,-4,/,/,/
Cc1ccc(S(=O)(=O)c2c(N)n(Cc3ccco3)c3nc4ccccc4nc23)cc1,45,/,26,-16,?,/,/
SMILES,Runt-CBFb FRET,Runt-SMMHC FRET,Hck-Nef inh,Tb hexokinase,RanGTP-Imp inh,G6PDH ctr,TbHK1 confirm
COc1ccc(CNC(=O)CN(Cc2ccc(C)cc2)C(=O)c2csnn2)cc1,/,/,/,/,8,/,/
Cc1ccccc1NC(=S)C1=C(O)c2sccc2N(C)S1(=O)=O,29,50*,-19,-33,89*,/,/
CCCCC(=O)NC(=S)NNS(=O)(=O)c1ccccc1,42,24,5,56*,4,-17,2
CCCCC1(C(=O)OCC)CC(CSC(=N)N)OC1=O (centres undefined),2,-6,-6,0,1,/,/
O=C1CSC(c2ccccn2)N1c1ccccc1 (centres undefined),-2,-3,8,61*,0,0,2
O=C(CNC(=O)c1ccc(Cl)cc1Cl)Nc1ccc(F)cc1,1,2,12,-4,-4,/,/
Cc1nc2ccccc2c(=O)n1CCCN1CCOCC1,0,-1,17,-10,0,/,/
Cc1cccc(C(=O)NC(=S)NNC(=O)Cc2ccccc2)c1,9,1,0,67*,2,-14,-3
C#CCOCCOCCOCCNc1nc(N2CCN(C(=O)C(Cc3cc4ccccc4[nH]3)n3cc(C(N)Cc4ccc(O)cc4)nn3)CC2)nc(N2CCN(C(=O)C(Cc3cc4ccccc4[nH]3)n3cc(C(N)Cc4ccc(O)cc4)nn3)CC2)n1 (centres undefined),-4,1,-172,53*,2,88*,20
COc1cccc(C(C(=O)NCc2ccccc2)N(C(=O)c2csnn2)C2CC2)c1 (centres undefined),/,/,/,/,-2,/,/
O=C(CCc1nnc2n(Cc3ccc(F)cc3)c(=O)c3ccccc3n12)N1CCN(c2ccccn2)CC1,/,/,/,/,-1,/,/
CCCCOC(=O)Cn1cnc2ccc(Br)cc2c1=O,1,0,5,59*,?,-9,3
Cc1cc(C)c2c(=O)n(CC(=O)Nc3ccc(Br)c(C)c3)sc2n1,13,56,-140,51*,-3,-6,42
CCCCCCCCCCCNC(=O)c1ccoc1C,3,9,7,55*,-2,-31,86*
Cc1oc(-c2cc(F)cc(F)c2)nc1CN1CCN(C(=O)c2ccco2)CC1,/,/,/,/,6,/,/
COc1ccc(CC(=O)Nc2nncs2)cc1OC,89*,83,3,6,3,/,/
COc1ccc(OC)c(C2CC(=O)N3CN(c4ccccc4)CSC3=C2C#N)c1 (centres undefined),33,62*,0,-23,-7,/,/
CC(C)c1[nH]nc2c1C(c1cccnc1)C(C#N)=C(N)O2 (centres undefined),-1,2,10,52*,7,-11,4
N[C@@H](Cc1ccccc1)C(=O)N1CCC(C(=O)N[C@@H](Cc2c[nH]c3ccccc23)C(=O)O)CC1,/,/,/,/,1,/,/
Fc1ccc(-n2cc(CNCCc3cccnc3)c(-c3ccccc3Cl)n2)cc1,3,-1,19,10,1,/,/
O=C(CSCc1cc(=O)n2nc(C3CC3)sc2n1)Nc1ccc(F)cc1,/,/,/,/,8,/,/
CSc1nc2n(n1)C(c1cc(Br)ccc1F)C(C(=O)N(C)C)=C(C)N2 (centres undefined),-1,-5,5,63*,3,-6,-7

# Screening results as filed in PubChem BioAssay.
